For assay [1], the system named is L1210. Kind of assay: Inhibition of incorporation of tritiated thymidine in the DNA of actively growing L1210 cells. The format is functional, cell-based. Particulars: Mus musculus. In a few lines:
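Actively growing L1210 cells are exposed to the drug, dissolved first in Me₂SO (final Me₂SO 1%). Incorporation of tritiated thymidine into DNA or tritiated uridine into RNA is measured. IC₅₀ is the concentration giving 50% reduction in incorporation.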

For assay [2], the system named is L1210. Nature of the assay: Inhibition of incorporation of tritiated uridine in the RNA of actively growing L1210 cells. The following applies: Mus musculus.
In assay [3] the test system is P388. Kind of assay: Antitumor activity in mice against leukemia P388 cells at 3.4 uM/kg. The format is functional, Mus musculus. In outline:
(§1)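 Mouse survival assay run under NCI protocols. Activity is expressed as T/C: average survival time of treated mice over untreated mice × 100. Values are usually the average of two tests. Toxicity is evaluated on day 5. A T/C above 120 is taken as activity.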

Assay [4] has as its system P388. Kind of assay: Antitumor activity in mice against leukemia P388 cells at 1.7 uM/kg. The format is functional, Mus musculus. In outline: as §1
The subject of assay [5] is B16. Kind of assay: Antitumor activity in mice against melanoma B16 cells at 2.2 uM/kg. The format is functional, Mus musculus. In outline:
as §1

Assay [6] relates to B16. Nature of the assay: Antitumor activity in mice against melanoma B16 cells at 1.1 uM/kg was expressed as ratio of average survival time. The format is functional, Mus musculus.
For assay [7], the system named is P388. Nature of the assay: Antitumor activity in mice against leukemia P388 cells at 0.85 uM/kg. The format is functional, Mus musculus. In outline: as §1
Assay [8] relates to P388. Kind of assay: Antitumor activity in mice against leukemia P388 cells at 0.43 uM/kg. The format is functional, Mus musculus. In outline: as §1
In assay [9] the test system is B16. Kind of assay: Antitumor activity in mice against melanoma B16 cells at 2.2 uM/kg was expressed as ratio of average survival time. The format is functional, Mus musculus.
Assay [10] has as its system B16. Nature of the assay: Antitumor activity in mice against melanoma B16 cells at 0.55 uM/kg. The format is functional, Mus musculus. In outline:
as §1

Assay [11] deals with P388. Kind of assay: Antitumor activity in mice against leukemia P388 cells at 0.85 uM/kg was expressed as ratio of average survival time. The format is functional, Mus musculus. In outline: (§2)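 Mice bearing P388 leukemia were tested under NCI protocols, with doses given in µmol/kg. Toxicity was evaluated on day 5. Efficacy is reported as T/C, the mean survival time of treated mice divided by that of untreated controls, ×100. Values are usually the average of two tests. A T/C above 120 was taken as activity.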

In assay [12] the test system is P388. Nature of the assay: Antitumor activity in mice against leukemia P388 cells at 3.4 uM/kg was expressed as ratio average survival time. The format is functional, Mus musculus. In outline: as §2
The test system of assay [13] is B16. Kind of assay: Antitumor activity in mice against melanoma B16 cells at 0.55 uM/kg was expressed as ratio of average survival time. The format is functional, Mus musculus.
The subject of assay [14] is P388. Kind of assay: Antitumor activity in mice against leukemia P388 cells at 0.43 survival time. The format is functional, Mus musculus. In a few lines:
as §2

Assay [15] has as its system P388. Nature of the assay: Antitumor activity in mice against leukemia P388 cells at 1.7 uM/kg was expressed as ratio of average survival time. The format is functional, Mus musculus. In a few lines:
as §2

In assay [16] the test system is B16. Kind of assay: Antitumor activity in mice against melanoma B16 cells at 1.1 uM/kg. The format is functional, Mus musculus. In outline:
as §1

The subject of assay [17] is P388. Nature of the assay: Antitumor activity in mice against leukemia P388 cells at 8.9 uM/kg was expressed as ratio of average survival time. The format is functional, Mus musculus. In outline:
as §2

Assay [18] relates to P388. Nature of the assay: Antitumor activity in mice against leukemia P388 cells at 17.9 survival time. The format is functional, Mus musculus. In a few lines: as §2
In assay [19] the test system is B16. Nature of the assay: Antitumor activity in mice against melanoma B16 cells at 8.6 uM/kg was expressed as ratio of average survival time. The format is functional, Mus musculus.
Assay [20] has as its system B16. Kind of assay: Antitumor activity in mice against melanoma B16 cells at 34.2 uM/kg was expressed as ratio of average survival time. The format is functional, Mus musculus.
Assay [21] relates to P388. Kind of assay: Antitumor activity in mice against leukemia P388 cells at 4.5 umol/kg. The format is functional, Mus musculus. In a few lines: as §2
Assay [22] deals with B16. Kind of assay: Antitumor activity in mice against melanoma B16 cells at 17.1 uM/kg was expressed as ratio of average survival time. The format is functional, Mus musculus.
Assay [23] relates to P388. Nature of the assay: Antitumor activity in mice against leukemia P388 cells at 4.5 umol/kg was expressed as ratio of average survival time. The format is functional, Mus musculus. In a few lines: as §2
For assay [24], the system named is P388. Kind of assay: Antitumor activity in mice against leukemia P388 cells at 17.9 uM/kg. The format is functional, Mus musculus. In outline:
as §2

Assay [25] has as its system P388. Kind of assay: Antitumor activity in mice against leukemia P388 cells at 8.9 uM/kg. The format is functional, Mus musculus. In outline: as §2
The test system of assay [26] is P388. Kind of assay: Antitumor activity in mice against leukemia P388 cells at 0.86 survival time. The format is functional, Mus musculus. In a few lines: as §2
Assay [27] has as its system P388. Kind of assay: Antitumor activity in mice against leukemia P388 cells at 0.21 survival time. The format is functional, Mus musculus. In outline:
as §2

Assay [28] relates to P388. Kind of assay: Antitumor activity in mice against leukemia P388 cells at 1.7 umol/kg. The format is functional, Mus musculus. In outline: as §1
For assay [29], the system named is P388. Kind of assay: Antitumor activity in mice against leukemia P388 cells at 1.7 umol/kg was expressed as ratio of average survival time. The format is functional, Mus musculus. In outline:
as §2

The test system of assay [30] is P388. Nature of the assay: Antitumor activity in mice against leukemia P388 cells at 0.86 uM/kg. The format is functional, Mus musculus. In a few lines: as §1
For assay [31], the system named is B16. Nature of the assay: Antitumor activity in mice against melanoma B16 cells at 0.16 uM/kg was expressed as ratio of average survival time. The format is functional, Mus musculus.
The test system of assay [32] is B16. Nature of the assay: Antitumor activity in mice against melanoma B16 cells at 0.04 uM/kg was expressed as ratio of average survival time. The format is functional, Mus musculus.
Assay [33] relates to P388. Nature of the assay: Antitumor activity in mice against leukemia P388 cells at 0.11 umol/kg. The format is functional, Mus musculus. In outline: as §1
Assay [34] concerns B16. Nature of the assay: Antitumor activity in mice against melanoma B16 cells at 0.09 uM/kg was expressed as ratio of average survival time. The format is functional, Mus musculus.
Assay [35] concerns P388. Nature of the assay: Antitumor activity in mice against leukemia P388 cells at 0.22 umol/kg was expressed as ratio of average survival time. The format is functional, Mus musculus. In outline: as §2
Assay [36] deals with P388. Kind of assay: Antitumor activity in mice against leukemia P388 cells at 0.22 umol/kg. The format is functional, Mus musculus. In a few lines:
as §1

For assay [37], the system named is B16. Nature of the assay: Antitumor activity in mice against melanoma B16 cells at 0.04 uM/kg. The format is functional, Mus musculus. In a few lines:
as §1

For assay [38], the system named is P388. Kind of assay: Antitumor activity in mice against leukemia P388 cells at 0.05 umol/kg. The format is functional, Mus musculus. In a few lines:
as §1

In assay [39] the test system is P388. Kind of assay: Antitumor activity in mice against leukemia P388 cells at 0.11 umol/kg was expressed as ratio of average survival time. The format is functional, Mus musculus. In outline:
as §2

Assay [40] deals with P388. Kind of assay: Antitumor activity in mice against leukemia P388 cells at 0.05 umol/kg was expressed as ratio of average survival time. The format is functional, Mus musculus. In outline: as §2
Assay [41] relates to B16. Kind of assay: Antitumor activity in mice against melanoma B16 cells at 0.17 umol/kg was expressed as ratio of average survival time. The format is functional, Mus musculus.
Assay [42] concerns B16. Kind of assay: Antitumor activity in mice against melanoma B16 cells at 0.09 uM/kg. The format is functional, Mus musculus. In a few lines: as §1
Assay [43] concerns P388. Nature of the assay: Antitumor activity in mice against leukemia P388 cells at 1.4 uM/kg was expressed as ratio of average survival time. The format is functional, Mus musculus.
The test system of assay [44] is P388. Kind of assay: Antitumor activity in mice against leukemia P388 cells at 1.3 uM/kg was expressed as ratio of average survival time. The format is functional, Mus musculus.

Usually IC50 stands for the concentration that gives 50% inhibition. Regarding `COc1cccc(-c2c3cc(N)ccc3c3ccc(N)cc3[n+]2C)c1`, the IC50 in the assay with L1210 [1] amounted to 25 µM; with L1210 [2], 10 µM.

For the compound `C[n+]1c(-c2cccc(OCCOCCOc3cccc(-c4c5cc(N)ccc5c5ccc(N)cc5[n+]4C)c3)c2)c2cc(N)ccc2c2ccc(N)cc21.[Br-].[Br-]`, the values for the IC50 in the assay with L1210 [1] and in the assay on L1210 [2] were 187 µM and 16 µM, respectively. In addition, the T/C with P388 [3] worked out at 39; in the assay on P388 [4] it was 28; with B16 [5], 142; in the assay on B16 [6] it was 127%; in the assay on P388 [7], 37; with P388 [8], 20. Moreover, the T/C is 142% in the assay with B16 [9]; 109 with B16 [10]; 132% with P388 [11]; 152% in the assay on P388 [12]; 109% in the assay on B16 [13]; 124% in the assay with P388 [14]. For the same compound, the T/C came to 156% in the assay on P388 [15] and 127 with B16 [16].

In the case of `CC[n+]1c(-c2ccccc2)c2cc(N)ccc2c2ccc(N)cc21.[Cl-]`, the T/C with P388 [17] amounted to 150%; with P388 [18] it was 149%; with B16 [19], 108%; in the assay with B16 [20], 135%; with P388 [21], 10; in the assay with B16 [22] it was 112%. Also, the figures for the T/C with P388 [23], with P388 [24] and in the assay with P388 [25] were 135%, 24 and 18, respectively. Further, the IC50 stood at 31 µM in the assay on L1210 [1] and 11 µM in the assay on L1210 [2].

As to `C[n+]1c(-c2cccc(OCCCCCCCCCCOc3cccc(-c4c5cc(N)ccc5c5ccc(N)cc5[n+]4C)c3)c2)c2cc(N)ccc2c2ccc(N)cc21.[Cl-].[Cl-]`, the half-inhibitory concentration (IC50) in the assay on L1210 [1] came out at 1.7 µM; with L1210 [2] it was 0.3 µM. For the same compound, the T/C in the assay with P388 [26] is 160%; in the assay on P388 [27], 141%; with P388 [28], 33; in the assay on P388 [29], 158%; in the assay on P388 [14], 156%; with P388 [30], 15.

As for `C[n+]1c(-c2cccc(OCCCCCCCOc3cccc(-c4c5cc(N)ccc5c5ccc(N)cc5[n+]4C)c3)c2)c2cc(N)ccc2c2ccc(N)cc21.[Br-].[Br-]`, the T/C in the assay with B16 [31] came out at 134%; with B16 [32], 116%; in the assay on P388 [33], 13; in the assay with B16 [34], 136%; in the assay on P388 [35], 120%; with P388 [36], 40. Moreover, the T/C is 116 in the assay on B16 [37]; 5 in the assay on P388 [38]; 126% in the assay with P388 [39]; 120% in the assay with P388 [40]; 138% in the assay on B16 [41]; 136 in the assay on B16 [42]. Also, the results for the concentration for half-maximal inhibition (IC50) with L1210 [1] and in the assay with L1210 [2] were 12 µM and 0.6 µM, respectively.

With `COc1cccc2c1C(=O)c1c(O)c3c(c(O)c1C2=O)C[C@@](O)(C(C)=O)C[C@@H]3O[C@H]1C[C@H](N)[C@H](O)[C@H](C)O1` [DAUNORUBICIN], the T/C with P388 [43] is given as 160.

Turning to `COc1cccc2c1C(=O)c1c(O)c3c(c(O)c1C2=O)C[C@@](O)(C(=O)CO)C[C@@H]3O[C@H]1C[C@H](N)[C@H](O)[C@H](C)O1` [DOXORUBICIN], in the assay with P388 [44], the T/C was 197.

(Values after ChEMBL document CHEMBL1121745, “New dimeric analogues of ethidium; synthesis, interaction with DNA, and antitumor activity” (J Med Chem, 1981).)
